We go through 12 molecules from ChEMBL document CHEMBL4229499, “Development of novel silanol-based human pregnane X receptor (PXR) agonists with improved receptor selectivity” (Bioorg Med Chem, 2018).

Structures are written as SMILES.

What is called EC50 is the concentration that produces a half-maximal response. As a reminder, the IC50 is the point on the concentration scale where inhibition reaches its midpoint. Broadly, the logP is the decadic logarithm of the partition coefficient of the neutral form, usually between octanol and water. A higher logP goes with higher lipophilicity.

Data set [1] concerns the target T1, Nuclear receptor subfamily 1 group I member 2 (Homo sapiens, UniProt O75469).
T1 sequence (O75469 whole entry): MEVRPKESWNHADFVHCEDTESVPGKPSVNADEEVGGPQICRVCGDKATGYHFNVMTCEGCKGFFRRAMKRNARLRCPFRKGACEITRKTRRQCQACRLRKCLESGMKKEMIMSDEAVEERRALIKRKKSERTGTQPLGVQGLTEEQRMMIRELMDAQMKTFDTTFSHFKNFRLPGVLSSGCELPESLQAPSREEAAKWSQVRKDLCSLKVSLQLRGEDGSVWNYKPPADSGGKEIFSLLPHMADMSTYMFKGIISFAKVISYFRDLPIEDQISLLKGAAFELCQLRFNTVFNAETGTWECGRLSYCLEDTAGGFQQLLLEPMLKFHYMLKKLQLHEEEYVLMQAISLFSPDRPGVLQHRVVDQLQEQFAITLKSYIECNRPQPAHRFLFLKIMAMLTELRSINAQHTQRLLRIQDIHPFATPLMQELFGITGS
The experiment in a line: Agonist activity at VP16-fused human PXR expressed in HEK293 cells after 24 hrs by luciferase reporter gene assay. It is filed as cell-based. In outline:
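HEK293 cells grown in DMEM with 5% FBS and penicillin/streptomycin at 37 °C, 5% CO₂. Seeded at 20% confluence 24 h before calcium-phosphate co-transfection with 150 ng receptor expression plasmid (PXR as a VP16 fusion), 500 ng luciferase reporter and 10 ng β-gal vector. Luciferase was normalized to β-galactosidase, in triplicate transfections.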
Background: Reporter assays use an easily measured gene product as a stand-in for the process of interest.

Data set [2] has as its target T2, Nuclear receptor ROR-alpha (Homo sapiens, UniProt P35398).
T2 sequence (P35398 whole entry): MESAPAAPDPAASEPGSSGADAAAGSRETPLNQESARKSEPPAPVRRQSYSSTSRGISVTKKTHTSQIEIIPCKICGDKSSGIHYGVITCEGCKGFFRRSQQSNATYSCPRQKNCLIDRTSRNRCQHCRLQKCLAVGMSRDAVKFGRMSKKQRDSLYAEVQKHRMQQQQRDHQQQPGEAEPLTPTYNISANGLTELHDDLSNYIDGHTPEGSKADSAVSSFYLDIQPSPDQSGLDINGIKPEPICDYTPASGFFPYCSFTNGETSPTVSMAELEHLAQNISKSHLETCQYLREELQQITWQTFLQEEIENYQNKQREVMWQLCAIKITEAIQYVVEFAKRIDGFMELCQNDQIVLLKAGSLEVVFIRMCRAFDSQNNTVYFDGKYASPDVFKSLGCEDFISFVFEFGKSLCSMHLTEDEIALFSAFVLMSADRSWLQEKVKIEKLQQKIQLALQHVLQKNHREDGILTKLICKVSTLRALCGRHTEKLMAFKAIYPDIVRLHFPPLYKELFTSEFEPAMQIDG
Kind of data set: Inhibition of human RORalpha1 expressed in HEK293 cells after 24 hrs by luciferase reporter gene assay. It is filed as cell-based.

Data set [3] in a line: Octanol/water partition co-efficient, log P of the compound by HPLC method. Type of data set: physicochemical.
Data set [4] addresses T3, Nuclear receptor ROR-gamma (Homo sapiens, UniProt P51449).
T3 sequence (P51449 whole entry): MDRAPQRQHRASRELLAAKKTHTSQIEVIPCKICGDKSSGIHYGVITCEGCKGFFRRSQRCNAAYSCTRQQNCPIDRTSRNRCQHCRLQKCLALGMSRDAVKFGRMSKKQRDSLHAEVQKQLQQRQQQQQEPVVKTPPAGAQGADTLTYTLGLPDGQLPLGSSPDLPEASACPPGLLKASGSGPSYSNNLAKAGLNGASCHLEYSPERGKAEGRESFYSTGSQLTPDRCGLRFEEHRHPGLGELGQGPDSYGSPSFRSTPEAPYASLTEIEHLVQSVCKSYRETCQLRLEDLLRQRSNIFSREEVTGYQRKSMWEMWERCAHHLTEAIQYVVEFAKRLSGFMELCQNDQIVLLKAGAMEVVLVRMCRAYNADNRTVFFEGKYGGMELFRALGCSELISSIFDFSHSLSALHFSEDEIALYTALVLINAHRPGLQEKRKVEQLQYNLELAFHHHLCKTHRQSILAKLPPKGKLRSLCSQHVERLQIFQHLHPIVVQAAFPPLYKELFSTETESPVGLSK
The experiment in a line: Inhibition of human RORgamma1 expressed in HEK293 cells after 24 hrs by luciferase reporter gene assay. Type of data set: cell-based.

For data set [5], the target named is T4, Nuclear receptor ROR-alpha (Homo sapiens) (UniProt P35398).
T4 sequence (whole entry): T2 sequence (P35398 whole entry)
Kind of data set: Agonist activity at human RORalpha1 expressed in HEK293 cells after 24 hrs by luciferase reporter gene assay. Type of data set: cell-based.

Data set [6] addresses T5, Nuclear receptor ROR-gamma (Homo sapiens) (UniProt P51449).
T5 sequence (whole entry): T3 sequence (P51449 whole entry)
Kind of data set: Agonist activity at human RORgamma1 expressed in HEK293 cells after 24 hrs by luciferase reporter gene assay. Type of data set: cell-based.

For the molecule `C[Si](C)(O)c1ccc(N(Cc2ccccc2)S(=O)(=O)c2ccccc2)cc1`, in data set [1] (read-out: EC50), the EC50 amounted to 3.2 µM. In addition, the IC50 in data set [2] (read-out: IC50) and in data set [4] (read-out: IC50) was > 30 µM throughout. The logP in data set [3] is 3.92.
As to `C[Si](C)(O)c1ccc(N(CC(F)(F)F)S(=O)(=O)c2ccccc2)cc1`, the EC50 in data set [1] (read-out: EC50) was 0.63 µM. The values for the half-inhibitory concentration (IC50) in data set [2] (read-out: IC50) and in data set [4] (read-out: IC50) were > 30 µM and 11 µM, respectively.
In the case of `CC(C)(O)c1ccc(N(CC(F)(F)F)S(=O)(=O)c2ccccc2)cc1`, the EC50 result in data set [1] (hek293) is on record as “Not Active”. Moreover, the half-inhibitory concentration (IC50) entry in data set [2] (hek293) is “Not Active”; in data set [4] (read-out: IC50), > 30 µM.
In the case of `CCCCN(c1ccc([Si](C)(C)O)cc1)S(=O)(=O)c1ccccc1`, in data set [1] (read-out: EC50), the half-maximal effective concentration (EC50) came to 6.5 µM. In addition, the IC50 in data set [2] (read-out: IC50) and in data set [4] (read-out: IC50) was > 30 µM throughout. This molecule also returned a logP in data set [3] of 4.05.
In the case of `COC(=O)CN(c1ccc(C(C)(C)O)cc1)S(=O)(=O)c1ccccc1`, the EC50 result in data set [1] (hek293) was “Not Active”. Also, the concentration for half-maximal inhibition (IC50) result was “Not Active” in data set [2] (hek293) and > 30 µM in data set [4] (read-out: IC50). In data set [3], this molecule registered a lipophilicity (logP) of 2.35.
Regarding `COC(=O)CN(c1ccc([Si](C)(C)O)cc1)S(=O)(=O)c1ccccc1`, the concentration giving a half-maximal response (EC50) in data set [1] (read-out: EC50) came to 1.4 µM. The concentration for half-maximal inhibition (IC50) result in data set [2] (hek293) and in data set [4] (hek293) was “Not Active” each time. In data set [3], this molecule registered a logP of 2.79.
`C[Si](C)(O)c1ccc(NS(=O)(=O)c2ccccc2)cc1`: the 50% effective concentration (EC50) in data set [1] (read-out: EC50) stood at 2.4 µM. In addition, the IC50 result in data set [2] (hek293) and in data set [4] (hek293) was “Not Active” each time. In data set [3], this molecule gave a logP of 2.22.
As for `CCN(c1ccc([Si](C)(C)O)cc1)S(=O)(=O)c1ccccc1`, the concentration giving a half-maximal response (EC50) in data set [1] (read-out: EC50) was 1.9 µM. Further, the IC50 in data set [2] (read-out: IC50) and in data set [4] (read-out: IC50) was > 30 µM each time. In data set [3], the logP amounted to 3.2.
Turning to `CN(c1ccc([Si](C)(C)O)cc1)S(=O)(=O)c1ccccc1`, the EC50 in data set [1] (read-out: EC50) came out at 3.4 µM. Also, the Activity was 53% in data set [5] and 54% in data set [6]. This molecule registered a log partition coefficient (logP) in data set [3] of 2.9.
As for `COCCN(c1ccc([Si](C)(C)O)cc1)S(=O)(=O)c1ccccc1`, the EC50 in data set [1] (read-out: EC50) was determined as 4.2 µM. The IC50 entry in data set [2] (hek293) and in data set [4] (hek293) was “Not Active” in each case. In addition, in data set [3], the logP was found to be 2.81.
As to `O=C(O)c1ccc(N(CC(F)(F)F)S(=O)(=O)c2ccccc2)cc1`, the concentration for a half-maximal effect (EC50) result in data set [1] (hek293) is on record as “Not Active”. Moreover, the 50% inhibitory concentration (IC50) entry in data set [2] (hek293) and in data set [4] (hek293) was “Not Active” each time.
Regarding `C[Si](C)(O)c1ccc(N(CCc2ccccc2)S(=O)(=O)c2ccccc2)cc1`, the EC50 in data set [1] (read-out: EC50) was 14 µM. Moreover, the IC50 in data set [2] (read-out: IC50) and in data set [4] (read-out: IC50) was > 30 µM in each case. In data set [3], this molecule gave a log partition coefficient (logP) of 4.32.
